In ChEMBL document CHEMBL2021879, “Novel pyrrolopyrimidine analogues as potent dipeptidyl peptidase IV inhibitors based on pharmacokinetic property-driven optimization” (Eur J Med Chem, 2012):
The source made the active and inactive calls. No cut-off for these calls is given here.

Columns and labels:
[1] = Metabolic stability in rat liver microsomes assessed as compound remaining at 1 uM after 30 mins by LC-MS/MS; format: ADME, Microsome; conditions: read-out: Stability
[2] = Efflux ratio of apparent permeability from apical to basolateral side to basolateral to apical side in human Caco2 cells at 10 uM after 60 mins by LC-MS/MS analysis; conditions: Caco-2
[3] = Apparent permeability from basolateral to apical side in human Caco2 cells at 10 uM after 60 mins by LC-MS/MS analysis; conditions: Caco-2
[4] = Apparent permeability from apical to basolateral side in human Caco2 cells at 10 uM after 60 mins by LC-MS/MS analysis; conditions: Caco-2
Mus musculus [5] = assay: Reduction of glucose excursions in C57Bl/6j lean mouse at 3 mg/kg, po measured after 45 mins by oral glucose tolerance test; format: functional, organism-based; parameters: dose 3 mg/kg
Outline: (§1)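 OGTT after oral treatment: C57BL/6j lean mice at 3 mg/kg, and ob/ob mice at 1, 3 and 10 mg/kg. Blood glucose followed over the glucose challenge; excursion expressed as AUC₀₋₁₂₀ change rate (percent inhibition).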

[6] = Metabolic stability in rat liver microsomes assessed as compound turnover at 1 uM after 30 mins by LC-MS/MS; format: ADME, Microsome; conditions: read-out: Drug metabolism
Outline: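 Pooled rat liver microsomes, 30 min incubation; read-out is percent compound turnover (hepatic first-pass effect); mean of at least three independent determinations.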

[7] = Oral bioavailability in Sprague-Dawley rat at 20 to 25 mg/kg administered as single dose; format: ADME, organism-based; conditions: in vivo
Dipeptidyl peptidase 4 = Dipeptidyl peptidase 4 (Homo sapiens, UniProt P27487); assay: Inhibition of human DPP4 after 10 mins
Dipeptidyl peptidase 9 = Dipeptidyl peptidase 9 (Homo sapiens, UniProt Q86TI2); assay: Inhibition of DPP9
Dipeptidyl peptidase 8 = Dipeptidyl peptidase 8 (Homo sapiens, UniProt Q6V1X1); assay: Inhibition of DPP8
Mus musculus [8] = assay: Reduction of glucose excursions in ob/ob type 2 diabetes mouse model at 10 mg/kg, po measured after 45 mins by oral glucose tolerance test; format: functional; conditions: 0.75 h; outline: as §1
[9] = Half life in Sprague-Dawley rat at 20 to 25 mg/kg, po and […], iv administered as single dose; format: ADME, organism-based; parameters: dose 20-25 mg/kg, route oral; conditions: in vivo
[10] = molecular target: Voltage-gated inwardly rectifying potassium channel KCNH2 (Homo sapiens, UniProt Q12809)
Mus musculus [11] = assay: Reduction of glucose excursions in ob/ob type 2 diabetes mouse model at 3 mg/kg, po measured after 45 mins by oral glucose tolerance test; format: functional; conditions: 0.75 h; outline: as §1
Mus musculus [12] = assay: Reduction of glucose excursions in ob/ob type 2 diabetes mouse model at 1 mg/kg, po measured after 45 mins by oral glucose tolerance test; format: functional; conditions: 0.75 h; outline: as §1

Dipeptidyl peptidase 4, sequence (P27487 whole entry): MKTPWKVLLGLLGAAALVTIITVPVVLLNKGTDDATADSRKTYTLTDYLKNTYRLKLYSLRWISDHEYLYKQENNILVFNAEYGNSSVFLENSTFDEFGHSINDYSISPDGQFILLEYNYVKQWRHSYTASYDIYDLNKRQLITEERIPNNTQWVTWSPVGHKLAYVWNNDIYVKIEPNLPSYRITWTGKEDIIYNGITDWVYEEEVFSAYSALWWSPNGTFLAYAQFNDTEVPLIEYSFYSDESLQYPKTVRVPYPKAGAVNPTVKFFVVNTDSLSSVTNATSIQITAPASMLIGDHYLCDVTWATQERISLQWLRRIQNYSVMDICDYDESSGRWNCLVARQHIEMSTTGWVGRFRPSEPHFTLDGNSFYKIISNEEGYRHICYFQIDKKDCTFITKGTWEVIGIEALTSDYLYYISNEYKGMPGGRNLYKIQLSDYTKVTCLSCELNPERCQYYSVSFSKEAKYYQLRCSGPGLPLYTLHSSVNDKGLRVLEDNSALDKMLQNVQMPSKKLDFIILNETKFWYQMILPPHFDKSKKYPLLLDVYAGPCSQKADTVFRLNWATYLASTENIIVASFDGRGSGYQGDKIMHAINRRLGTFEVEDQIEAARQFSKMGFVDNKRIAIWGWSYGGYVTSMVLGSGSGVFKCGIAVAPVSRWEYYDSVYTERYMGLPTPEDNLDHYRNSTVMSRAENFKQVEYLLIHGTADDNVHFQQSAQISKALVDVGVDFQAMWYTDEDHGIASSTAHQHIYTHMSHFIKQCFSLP
Dipeptidyl peptidase 9, sequence (Q86TI2 whole entry): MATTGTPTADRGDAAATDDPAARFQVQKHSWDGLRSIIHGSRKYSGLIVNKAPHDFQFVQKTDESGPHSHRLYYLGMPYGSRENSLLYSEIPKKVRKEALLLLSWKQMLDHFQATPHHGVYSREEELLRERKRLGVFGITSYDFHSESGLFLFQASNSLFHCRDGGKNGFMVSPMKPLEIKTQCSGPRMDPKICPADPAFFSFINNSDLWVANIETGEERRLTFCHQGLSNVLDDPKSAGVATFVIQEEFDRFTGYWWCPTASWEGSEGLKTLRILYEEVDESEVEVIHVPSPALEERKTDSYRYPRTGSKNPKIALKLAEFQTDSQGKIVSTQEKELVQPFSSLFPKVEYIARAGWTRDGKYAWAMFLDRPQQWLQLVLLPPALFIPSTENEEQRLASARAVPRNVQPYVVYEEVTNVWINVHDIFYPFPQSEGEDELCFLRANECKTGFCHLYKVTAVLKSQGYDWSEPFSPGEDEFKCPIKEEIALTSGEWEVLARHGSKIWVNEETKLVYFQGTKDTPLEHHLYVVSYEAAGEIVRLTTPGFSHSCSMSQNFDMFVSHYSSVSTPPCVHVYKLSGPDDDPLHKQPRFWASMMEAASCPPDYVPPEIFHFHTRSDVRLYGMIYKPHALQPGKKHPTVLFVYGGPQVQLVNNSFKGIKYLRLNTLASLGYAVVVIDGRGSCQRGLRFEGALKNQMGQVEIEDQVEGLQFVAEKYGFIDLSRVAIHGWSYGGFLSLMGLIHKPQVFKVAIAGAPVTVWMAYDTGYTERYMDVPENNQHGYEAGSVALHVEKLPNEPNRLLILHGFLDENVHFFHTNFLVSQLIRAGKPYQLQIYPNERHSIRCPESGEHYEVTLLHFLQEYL
Dipeptidyl peptidase 8, sequence (Q6V1X1 whole entry): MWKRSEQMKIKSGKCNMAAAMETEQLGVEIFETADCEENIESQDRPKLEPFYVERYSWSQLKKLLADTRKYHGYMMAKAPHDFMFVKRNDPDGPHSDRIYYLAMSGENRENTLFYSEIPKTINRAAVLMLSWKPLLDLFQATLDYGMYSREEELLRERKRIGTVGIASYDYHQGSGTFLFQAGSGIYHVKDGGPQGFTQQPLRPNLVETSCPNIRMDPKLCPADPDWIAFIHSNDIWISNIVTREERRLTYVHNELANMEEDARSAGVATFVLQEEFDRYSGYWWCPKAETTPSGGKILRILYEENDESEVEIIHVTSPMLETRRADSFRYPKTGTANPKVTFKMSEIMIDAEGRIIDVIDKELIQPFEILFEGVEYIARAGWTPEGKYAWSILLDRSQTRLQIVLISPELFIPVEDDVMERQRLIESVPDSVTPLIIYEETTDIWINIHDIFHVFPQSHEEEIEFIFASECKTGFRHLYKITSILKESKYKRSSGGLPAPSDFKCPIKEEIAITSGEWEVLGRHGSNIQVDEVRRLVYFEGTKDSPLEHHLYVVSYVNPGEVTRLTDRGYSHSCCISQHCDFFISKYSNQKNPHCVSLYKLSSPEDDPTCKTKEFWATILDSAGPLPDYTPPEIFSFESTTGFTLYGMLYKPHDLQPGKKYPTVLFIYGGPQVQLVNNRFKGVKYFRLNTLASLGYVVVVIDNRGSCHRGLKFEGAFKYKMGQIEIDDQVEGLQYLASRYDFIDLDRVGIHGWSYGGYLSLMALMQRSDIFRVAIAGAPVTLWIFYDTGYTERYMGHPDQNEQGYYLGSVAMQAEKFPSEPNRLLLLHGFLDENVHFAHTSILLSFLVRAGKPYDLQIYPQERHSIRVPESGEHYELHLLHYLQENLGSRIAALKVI
Voltage-gated inwardly rectifying potassium channel KCNH2, sequence (Q12809 whole entry): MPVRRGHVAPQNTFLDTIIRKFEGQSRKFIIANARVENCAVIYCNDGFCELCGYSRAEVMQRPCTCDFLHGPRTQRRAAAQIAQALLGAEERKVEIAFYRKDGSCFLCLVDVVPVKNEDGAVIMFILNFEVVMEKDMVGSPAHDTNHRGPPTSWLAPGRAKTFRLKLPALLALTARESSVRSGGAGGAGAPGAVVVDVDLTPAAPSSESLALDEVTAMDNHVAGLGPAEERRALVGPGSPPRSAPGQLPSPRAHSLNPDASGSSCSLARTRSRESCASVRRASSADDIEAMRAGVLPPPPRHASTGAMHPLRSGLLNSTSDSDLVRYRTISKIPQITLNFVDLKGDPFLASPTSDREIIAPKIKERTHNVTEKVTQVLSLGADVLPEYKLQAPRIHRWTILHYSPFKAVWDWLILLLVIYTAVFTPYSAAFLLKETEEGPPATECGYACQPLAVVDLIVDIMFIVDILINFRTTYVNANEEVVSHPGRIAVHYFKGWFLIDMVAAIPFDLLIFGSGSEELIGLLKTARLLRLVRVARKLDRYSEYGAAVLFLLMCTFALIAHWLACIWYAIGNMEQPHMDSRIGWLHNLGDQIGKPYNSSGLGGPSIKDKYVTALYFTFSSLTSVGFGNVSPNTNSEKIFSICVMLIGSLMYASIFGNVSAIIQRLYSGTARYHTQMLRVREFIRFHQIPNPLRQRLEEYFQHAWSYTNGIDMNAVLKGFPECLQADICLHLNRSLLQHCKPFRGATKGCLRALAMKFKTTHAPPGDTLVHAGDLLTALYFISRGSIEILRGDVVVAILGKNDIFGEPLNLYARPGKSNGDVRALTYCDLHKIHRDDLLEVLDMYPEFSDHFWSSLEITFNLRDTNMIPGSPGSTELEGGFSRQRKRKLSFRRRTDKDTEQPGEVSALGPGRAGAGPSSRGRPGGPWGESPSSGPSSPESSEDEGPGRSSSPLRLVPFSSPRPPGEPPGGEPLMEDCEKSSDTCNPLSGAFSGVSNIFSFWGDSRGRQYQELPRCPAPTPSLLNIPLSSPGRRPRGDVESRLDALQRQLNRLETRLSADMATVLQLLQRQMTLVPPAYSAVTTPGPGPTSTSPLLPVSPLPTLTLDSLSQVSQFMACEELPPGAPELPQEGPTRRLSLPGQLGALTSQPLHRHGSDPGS

remaining at 0.5 h, 1 µM [1] [%] | efflux ratio at 1 h, 10 µM [2] | Papp B→A at 1 h, 10 µM [3] [×10⁻⁶ cm/s] | Papp A→B at 1 h, 10 µM [4] [×10⁻⁶ cm/s] | Compound | further results
4.6 |  |  |  | N#Cc1ccccc1Cn1c(N2CCC[C@@H](N)C2)nc2scc(C(F)(F)F)c2c1=O | 
28.1 | 2.51 | 10.3 | 4.13 | N#Cc1ccccc1Cn1c(N2CCC[C@@H](N)C2)nc2c(-c3ccncc3)c[nH]c2c1=O | 
6.6 |  |  |  | N#Cc1ccccc1Cn1c(N2CCC[C@@H](N)C2)nc2ccsc2c1=O | inhibition (Mus musculus [5]): Active; metabolised at 0.5 h, 1 µM [6]: 93%; bioavailability [7]: 23.3%
 | 11.4 | 21.2 | 1.86 | N#Cc1ccccc1Cn1c(N2CCC[C@@H](N)C2)nc2c(-c3ccsc3)c[nH]c2c1=O | 
65.1 |  |  |  | N#Cc1ccccc1Cn1c(N2CCC[C@@H](N)C2)nc2[nH]ccc2c1=O | bioavailability [7]: 5.7%
 | 45.3 | 26.6 | 0.59 | N#Cc1ccccc1Cn1c(N2CCC[C@@H](N)C2)nc2[nH]c(-c3ccc(F)cc3)cc2c1=O | 
24.6 |  |  |  | N#Cc1ccccc1Cn1c(N2CCC[C@@H](N)C2)nc2sccc2c1=O | 
 | 13.3 | 24.6 | 1.84 | Cn1ccc2c(=O)n(Cc3ccccc3C#N)c(N3CCC[C@@H](N)C3)nc21 | 
78 |  | 18.4 | 2.81 | N#Cc1ccccc1Cn1c(N2CCC[C@@H](N)C2)nc2c(Br)c[nH]c2c1=O | inhibition (Mus musculus [5]): Active; inhibition in vivo at 10 mg/kg (Mus musculus [8]): 72.7%; half-life [9]: 2 h; IC50 [10]: > 300 µM; IC50 (Dipeptidyl peptidase 9): > 10 µM; bioavailability [7]: 41%; IC50 (Dipeptidyl peptidase 8): > 10 µM; inhibition in vivo at 3 mg/kg (Mus musculus [11]): 51.9%; inhibition in vivo at 1 mg/kg (Mus musculus [12]): 27.9%
0 |  |  |  | Cc1csc2c(=O)n(Cc3ccccc3C#N)c(N3CCC[C@@H](N)C3)nc12 | 
3.27 |  |  |  | Cc1csc2nc(N3CCC[C@@H](N)C3)n(Cc3ccccc3C#N)c(=O)c12 | 
39.2 | 4.2 | 14.4 | 3.44 | N#Cc1ccccc1Cn1c(N2CCC[C@@H](N)C2)nc2cc[nH]c2c1=O | 
 |  |  |  | Cn1c(=O)cc(N2CCC[C@@H](N)C2)n(Cc2ccccc2C#N)c1=O | inhibition (Mus musculus [5]): Active
 | 37.8 | 11.3 | 0.3 | N#Cc1ccccc1Cn1c(N2CCC[C@@H](N)C2)nc2c(-c3cccnc3)c[nH]c2c1=O | 
41 | 3.37 | 8.41 | 2.5 | Cn1c(Br)c(Br)c2c(=O)n(Cc3ccccc3C#N)c(N3CCC[C@@H](N)C3)nc21 | 

Compound | remaining at 0.5 h, 1 µM [1] [%] | efflux ratio at 1 h, 10 µM [2] | Papp B→A at 1 h, 10 µM [3] [×10⁻⁶ cm/s] | Papp A→B at 1 h, 10 µM [4] [×10⁻⁶ cm/s] | further results
Cc1cc2c(=O)n(Cc3ccccc3C#N)c(N3CCC[C@@H](N)C3)nc2[nH]1 | 91.4 |  | 9.36 | 4.36 | IC50 (Dipeptidyl peptidase 4): 0.0138 µM; IC50 (Dipeptidyl peptidase 9): > 25 µM; IC50 (Dipeptidyl peptidase 8): > 25 µM
N#Cc1ccccc1Cn1c(N2CCC[C@@H](N)C2)nc2[nH]c(-c3cccnc3)cc2c1=O | 73.8 |  | 6.01 | 2.55 | IC50 (Dipeptidyl peptidase 4): 0.00234 µM; IC50 (Dipeptidyl peptidase 9): > 10 µM; IC50 (Dipeptidyl peptidase 8): > 10 µM
N#Cc1ccccc1Cn1c(N2CCC[C@@H](N)C2)nc2[nH]c(Br)cc2c1=O | 71.9 |  | 11.4 | 5.48 | IC50 (Dipeptidyl peptidase 4): 0.00264 µM; IC50 (Dipeptidyl peptidase 9): > 25 µM; IC50 (Dipeptidyl peptidase 8): > 25 µM
